According to the RNAGym collection of RNA variant scans (doi:10.1126/science.aae0568):
Fewer inactive variants are shown than the library holds.

B1: tRNA (parent)
chain: GUUCCGUUGGCGUAAUGGUAACGCGUCUCCCUCCUAAGGAGAAGACUGCGGGUUCGAGUCCCGUACGGAACG

Variants of: B1
Assay: yeast fitness relative to wild type (ratio to wild type); higher = fitter; tRNA-Arg(CCU), competitive growth, 37 C, YPD
Outline: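 Gene amplicons from the start population and from each of six end populations were read by 100-nucleotide paired-end sequencing. Those end populations came from pooled Saccharomyces cerevisiae strains carrying tRNA-Arg(CCU) gene variants at the native locus, competed in YPD at 37°C for 24 hours. Fitness relative to wild type was worked out from changes in genotype frequencies. Genotypes needed ≥ 100 starting reads, and estimates < 0.5 were set to 0.5.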

Variant | yeast fitness
A20G C33A A36C U47A | ≤ 0.5
A20C A43C A69U A70C | 0.725
A20U C29U A42G C49G C55A | ≤ 0.5
A20C C24U C31G A37U C60G | ≤ 0.5
A20U G51A C61G | ≤ 0.5
A21C C24A U32A | ≤ 0.5
A20U G38C A65G | ≤ 0.5
A20G C24U G25A U35A C60U A70G | 0.655
A20C G38A U53A | ≤ 0.5
A20C C30A C33U C34U C49A C62G | ≤ 0.5
A20U C61U | 0.836
A21C C24A C33A G48C | 0.579
A20U C27G C29A G58A | ≤ 0.5
A20C C27U C34G C61U C62G | 0.616
A20G U53C G56C | ≤ 0.5
A20C C49U U59C | 0.588
A20U C27G C29A A65G | ≤ 0.5
A20G C24G C66U | 0.527
A20G C31U C46G | 0.649
A20U C22G A40G G50C G51C G56A | ≤ 0.5
A21C A45U G48C C62U | ≤ 0.5
A20U U28C G44A C46U G48A C49U C60G C62A C66G | ≤ 0.5
A20G C46U A70U | 0.878
A20U C46A | 0.858

Variant | yeast fitness
A20G C31U A57C U64A G68A | ≤ 0.5
A20C G39C C49U | ≤ 0.5
U19G U28G | 0.551
A20C C31G G48A G50C C60G | 0.722
A20G A42C A70G | 0.629
A20G G25A C31G C62A | ≤ 0.5
U19C G50A G56A | 0.749
A20U U59G | 0.728
A20U U59A | 0.847
A20C C34G A69U | 0.549
A20G C27A A40G A45C | ≤ 0.5
A20C C31A | 0.79
A20U C33A C66A | ≤ 0.5
U19G A42U | 0.991
A21C C27G C29A A65C | ≤ 0.5
A20G G44A | 0.962
A20G U28C C62A | ≤ 0.5
U19G U64C | 0.841
U19C U26C C27A C30G U54A G56A | ≤ 0.5
A20G U54C A70C | 0.578
A20U A21C C27A A45G | ≤ 0.5
A20G G56A A57C | 0.574
A21C A57U C66U | ≤ 0.5
A21C C27U C49U G58C C61A A65U A69U | ≤ 0.5

Variant | yeast fitness
A20C C31A G48A U59C | ≤ 0.5
U19G A20U | 0.955
U19G C34A G50A | ≤ 0.5
U19G G39A A40G | 0.56
A20C U28A C62U G67A | ≤ 0.5
U19C G51C | 0.519
A20U C60U A69U | 0.672
A20C G39C G41A | 0.652
A20G G38C C46U G63U | ≤ 0.5
A20G C46G C49G | 0.565
A20G C22G U54A | ≤ 0.5
A20U G23C U35G | 0.643
A21C A36U | 0.54
A20U A36G A43U | 0.601
A20C A37C A43G C55U | ≤ 0.5
A20C G41A G58U | 0.706
A20G A43U | 1.03
A20C U59C A69C | 0.705
U19G C22U G52A | ≤ 0.5
A20U A36G G38A A40U A42G | ≤ 0.5
A21C C22G G38C C49U A57C | ≤ 0.5
A20U C31U C49U | 0.773
U19C U28A G38C G44C C46A | 0.572
A20C C33U A37G C49G A57G | ≤ 0.5

Variant | yeast fitness
A20C C24U C49U | 0.602
A21C C29G C33A A42C C62A | 0.52
A20G C22G G38A | 0.539
A20G C24U | 0.9
A20U C31U C66A | ≤ 0.5
A20U G39A A45C A57C G68C | ≤ 0.5
A20G C34U | 0.777
A20G C34G | 0.68
U19G G38A G50A | ≤ 0.5
A20G C31A C34G A45U | ≤ 0.5
A20U C29G A43U | 0.612
A20U C34U A42U | ≤ 0.5
U19C U35C C49U C61G | ≤ 0.5
A20U A43G G51A A69C | ≤ 0.5
A20G A40C A42U A43C G48A A69C | ≤ 0.5
A20U C55G G58C | ≤ 0.5
A20G C30U C46A G63U | ≤ 0.5
A20G C29A C49U G63A | ≤ 0.5
A21C A65C G67U | ≤ 0.5
A20C A37C | 0.762
A20U C29A C30A U53G C62G | ≤ 0.5
U19G C22G C34U G68C | ≤ 0.5
A20U A37G | 0.892
A20U A36U | 0.639

Variant | yeast fitness
A20G A21G C24U U59C C62A | ≤ 0.5
A20C C24U G68C | 0.542
A20G C29A A40U C62G | ≤ 0.5
A20C C22U C61G | ≤ 0.5
U19G A20U C27G A36G | ≤ 0.5
U19G C24G | 0.553
A20G C31U A42U C46U C66G | 0.714
A20G U47C G50C | ≤ 0.5
A20U A42U A45G | 0.532
A20U A36G G48C G67C | ≤ 0.5
A21C C27A | 0.545
A20U A37C G38C | ≤ 0.5
A20C C33U A37G A45U G48A G56C | ≤ 0.5
A21C C30G A65G | ≤ 0.5
U19G C22G C34U C49U | ≤ 0.5
A20C A21C C27U C46A | 0.6
A20G C22G C27G C30U C31G G51C | ≤ 0.5
A20C A36U G39C G48A | ≤ 0.5
A20C U32A C34G A37U | ≤ 0.5
A21C C22A U26C U35C | ≤ 0.5
A20G G41C A70U | 0.622
A20C A21G G50C A65C | ≤ 0.5
A20U U35C | 0.949
A20C C24G C27U C31G U54C A65C | ≤ 0.5

Variant | yeast fitness
A21C A36U A37G A42C U64A | ≤ 0.5
A20U G23A C31U G39A | ≤ 0.5
A20C G48C A70C | 0.649
A20U G25C A65U A69C | 0.587
A20U C22G A45C U59C | 0.651
A20G C22U G51C | ≤ 0.5
A20C C24U C27G C49A U53C C62G | ≤ 0.5
A20G C24A A70U | 0.546
A20G C29G G50A A70U | ≤ 0.5
A20C G25C A40U | 0.605
A20G G38C A45C G51A | ≤ 0.5
A20C C33A G41C C49G | 0.519
U19G A37G A65U A69U | ≤ 0.5
U19G U47C C66U | 0.786
A20U C31A G52A C66U | 0.527
A21C C29G | 0.622
A20G G56C G68C | 0.6
A20G U28G C31U | 0.588
A20C A42G | 0.842
A20U C29A C30A | ≤ 0.5
A20U U47G G52C | ≤ 0.5
U19C U53C C61A G68A | ≤ 0.5
A20C A43C C49A U54A G58A C60A | ≤ 0.5
A20U C22G G23A A43U G50A | ≤ 0.5

Variant | yeast fitness
A21C C29G G68C | 0.557
A20U C24U A42U C46A C55U C61G | 0.518
A20U U47C | 0.935
A20C G39C | 0.723
A20G C24G G52C | ≤ 0.5
A20C G44A G56A | 0.544
A20U G23A G63A A70U | ≤ 0.5
A20C C34A A37G C46A | 0.541
A20G C60U C62U | ≤ 0.5
A20G C27U U28G | 0.565
A20G A40C A42U A43C | ≤ 0.5
A20C A45C | 0.843
A20U C24U | 0.841
A20U A21U | 0.61
U19G C55G A69U | 0.54
A20C G48C A57G G63A | ≤ 0.5
A20G C24A C49U C66U A70C | ≤ 0.5
A20C A42C A45C G48A | 0.565
A20U C60A | 0.609
A20G G23A G38A | ≤ 0.5
A21C C24U U32A C62G | 0.539
A20G G48C | 1
A20G A43U U64C | 0.704
